High-throughput results: PubChem, Broad Institute
Compounds with a hit are over-represented: about 1.6% of the library has one in this group of screens.
S100A4 inh HTS = inhibitors of human S100A4 binding to myosin IIA peptide; P26447; S100A4/TAMRA-MyoIIA peptide fluorescence polarization; inhibition, % at 10.7 µM; 360,000 tested, 0.14% active; AID 652163;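 active = mean inhibition of at least 70% across replicates, with every replicate also reaching that level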
Target sequence (P26447 whole entry, looked up): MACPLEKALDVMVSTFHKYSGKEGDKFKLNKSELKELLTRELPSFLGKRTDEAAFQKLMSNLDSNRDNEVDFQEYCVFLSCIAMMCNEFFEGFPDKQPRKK
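Test system: S100A4 monomer protein; Medium: HEPES pH 7.2 with CaCl2, KCl, NaCl, DTT, Triton; Probe or stimulus: TAMRA-labelled myosin IIA heavy-chain peptide probe, 5 nM; Doses: one dose per compound; Times: polarization read 5 min after assay mix addition, stable 5–60 min; Benchmarks: neutral control DMSO, positive control TFP.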
PvdQ acylase = blocks Pseudomonas aeruginosa PvdQ acylase activity | purified PvdQ acylase, fluorescence plate reader | inhibition, % at 10 µM | 340,000 tested, 0.063% active; in the data active = inhibition above about 30%, passing the limit was not always enough;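 also: 0% = vehicle neutral wells and 100% = reference inhibitor wells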
dFosB activator = activators of mouse delta FosB homodimer; P13346; purified delta FosB, TAMRA-CDK5 oligo fluorescence polarization; percent of positive-control signal above neutral wells; activation, % at 25 µM; 340,000 tested, 0.99% active; AID 493131;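 active = mean activation above about 17%, with every replicate also reaching it, limit read from the data, passing the limit was not always enough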
Target sequence (P13346 whole entry, looked up): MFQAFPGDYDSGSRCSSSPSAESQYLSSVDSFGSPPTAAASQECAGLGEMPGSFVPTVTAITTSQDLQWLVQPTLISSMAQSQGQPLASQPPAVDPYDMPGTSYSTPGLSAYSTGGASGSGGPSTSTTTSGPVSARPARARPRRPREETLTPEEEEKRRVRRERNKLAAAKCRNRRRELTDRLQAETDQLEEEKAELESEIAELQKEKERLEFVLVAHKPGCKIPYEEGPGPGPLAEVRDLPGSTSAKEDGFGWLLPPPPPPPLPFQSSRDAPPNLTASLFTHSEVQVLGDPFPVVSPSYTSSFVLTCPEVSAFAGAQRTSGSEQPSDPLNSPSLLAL
SR-BI DiI-HDL act = enhances SR-BI lipid uptake from DiI-HDL. AID 504775. activation, % at 12.5 µM. CHO ldlA[mSR-BI] cells, DiI-HDL uptake fluorescence, 3 h; 100 = double the neutral-control signal. 320,000 tested, 0.096% active;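 active = mean replicate activation of at least 60% and every replicate at or above 60%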;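 also: 0% = median plate neutral-control signal and 100% = twice that signal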
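Test system: SR-BI-overexpressing, LDLR-lacking CHO cells; Medium: Ham's F12 with 0.5% BSA, HEPES 25 mM, pH 7.4; Schedule: 3 h, 37 °C; Technique: bottom-read fluorescence, 550/595 nm.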
RAD54 branch = inhibitors of human RAD54 branch migration. Q92698. RAD54 Holliday junction branch migration, FAM/BHQ fluorescence. inhibition, % at 10.4 µM. 360,000 tested, 0.14% active. AID 602329;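 active = mean normalized replicate activity at least 40 and at least half of replicates scoring 40 or more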;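 also: 0% = median of neutral control wells and 100% = median of positive control wells; inhibitors cause a drop in the FAM fluorescence signal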
SR-BI DiI inh = mouse SR-BI HDL lipid transfer inhibition; Q61009; ldlA[mSR-BI] CHO cells, DiI-HDL uptake fluorescence, 3 h; 320,000 tested, 0.96% active; inhibition, % at 12.5 µM;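 active = mean replicate inhibition of at least 70% and a set share of replicates each scoring 70 or more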;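 also: 0% = median of neutral control wells and 100% = median of positive control wells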
Starred values were filed as active, the others as inactive; · = no result given.

SMILES | S100A4 inh HTS | PvdQ acylase | dFosB activator | SR-BI DiI-HDL act | RAD54 branch | SR-BI DiI inh
COc1ccc([N+](=O)[O-])cc1NC(=O)Cc1ccc(C)cc1 | 1 | -12 | -2 | · | · | ·
C[C@@H]1CCCCO[C@@H](CN(C)S(C)(=O)=O)[C@H](C)CN([C@H](C)CO)C(=O)c2cc(NC(=O)Cc3ccccc3)ccc2O1 | -1 | · | · | · | 4 | ·
CCc1sc(C(=O)Nc2ccc(N3CCOCC3)cc2)cc1C | -4 | -7 | -12 | -75 | -10 | 75*
Cc1[nH]n(-c2ccc(Br)cc2)c(=O)c1/C=N/NC(=O)c1ccccc1 | -4 | 3 | -1 | -136 | 9 | 136*
CC(C)NC(=O)Nc1ccc2c(c1)C(=O)N([C@H](C)CO)C[C@@H](C)[C@H](CN(C)S(=O)(=O)c1ccccc1)OCCCC[C@@H](C)O2 | 121* | · | · | · | -6 | ·
CC(=O)N(C)C[C@H]1Oc2ncc(C#CCC3CCCC3)cc2C(=O)N([C@H](C)CO)C[C@@H]1C | -3 | · | · | · | -6 | ·
COc1cc(Cl)cc(/C=C/c2ccc3ccccc3n2)c1OC(C)=O | · | -11 | -13 | -80 | 9 | 80*
CCOC(=O)c1csc(N)c1-c1ccc([N+](=O)[O-])cc1 | 0 | -18 | -3 | 69* | -10 | -69
C[C@H]1CCCCO[C@H](CN(C)S(=O)(=O)c2ccc(Cl)cc2)[C@@H](C)CN([C@@H](C)CO)C(=O)c2cc(NS(=O)(=O)c3cn(C)cn3)ccc2O1 | -9 | · | · | · | -10 | ·
Cc1ccc(-c2ccc3c(c2)O[C@H](CN(C)Cc2cccnc2)[C@H](C)CN([C@@H](C)CO)S3(=O)=O)cc1 | -6 | · | · | · | 3 | ·
Cc1ccc(S(=O)(=O)NC[C@@H]2CC[C@@H]3[C@@H](CN3Cc3cc(F)ccc3F)O2)cc1 | 0 | · | · | · | · | ·
O=C(CNC(=O)Cc1ccccc1)N=Nc1c(O)n(Cc2ccc3c(c2)OCO3)c2ccccc12 | -1 | -15 | 20* | 13 | 1 | -13
COc1ccc(-c2cn3cc(C)ccc3n2)cc1F | 5 | 59* | -7 | -44 | 0 | 44
C[C@@H]1CN([C@H](C)CO)S(=O)(=O)c2ccc(-c3cccnc3)cc2O[C@@H]1CN(C)C(=O)CC1CC1 | 108* | · | · | · | 12 | ·
COc1cccc(NC(=O)N2C[C@@H](O)COC[C@@H]3O[C@@H](CC(=O)NC4Cc5ccccc5C4)CC[C@H]32)c1 | 0 | · | · | · | 2 | ·
COCC(=O)N1[C@H](CO)[C@H](c2ccc(-c3ccccc3OC)cc2)C12CN(C(C)=O)C2 | -8 | · | · | · | · | ·
NS(=O)(=O)c1ccc(N/N=C/c2cn(-c3ccccc3)nc2-c2cccs2)c([N+](=O)[O-])c1 | -3 | 5 | -12 | -104 | -3 | 104*
CCOc1cc(CNCCO)cc(Br)c1OCc1ccccc1Cl | · | -8 | 7 | 6 | 8 | -6
COc1ccc(CN(C)C[C@@H]2Oc3ccc(NC(=O)C4CC4)cc3CC(=O)N([C@H](C)CO)C[C@H]2C)cc1 | 1 | · | · | · | -9 | ·
CCOc1ccc(/C=C2/SC(=S)N(CCC(=O)Nc3ccc(C(=O)O)cc3)C2=O)cc1 | 1 | 3 | 48* | 19 | -3 | -19
COc1ccccc1NC(=O)N1CCCCN2[C@H](C1)[C@@H](c1ccc(C#CC3CC3)cc1)[C@@H]2CO | 81* | · | · | · | · | ·
CO[C@H]1CN(C)C(=O)c2cc(NC(=O)CC(F)(F)F)ccc2OC[C@@H](C)N(C(=O)C2CC2)C[C@H]1C | -31 | · | · | · | · | ·
CC12C(=O)N(c3nccs3)C(=O)C1(C)C1CCC2O1 (stereo unspecified) | 6 | · | · | · | 5 | ·
COC(=O)c1ccc(C(=O)Nc2nc3cc(N)c(C)cc3s2)cc1 | -2 | -20 | -4 | -81 | 3 | 81*
O=C(CCCOc1ccc(Cl)cc1Cl)N/N=C/c1cccc([N+](=O)[O-])c1 | -1 | -11 | 4 | 330* | · | -330
SMILES | S100A4 inh HTS | PvdQ acylase | dFosB activator | SR-BI DiI-HDL act | RAD54 branch | SR-BI DiI inh
O=C(Nc1ccccc1N1CCCC1)c1ccccc1F | -2 | 7 | -2 | -23 | 1 | 23
CN(C)CCCNc1nc2cc(-c3ccsc3)sc2c(=O)n1C | -4 | · | · | · | 32 | ·
Cc1noc(C)c1S(=O)(=O)N(C)C[C@@H]1OCCCC[C@H](C)Oc2ccc(NC(=O)c3ccccc3)cc2C(=O)N([C@@H](C)CO)C[C@H]1C | -23 | · | · | · | -9 | ·
CC(C)NC(=O)N(C)C[C@@H]1Oc2ccc(NS(=O)(=O)c3ccccc3)cc2C(=O)N([C@H](C)CO)C[C@@H]1C | 112* | · | · | · | -21 | ·
CCOc1ccccc1NC(=O)NC1CCCc2ccccc21 (stereo unspecified) | -3 | 0 | 0 | -79 | 1 | 79*
COC(=O)C1=C(C)NC(=O)NC1c1ccc(N2CCC(c3ccccc3)=N2)cc1 (stereo unspecified) | 2 | -18 | 4 | -78 | 3 | 78*
Cc1noc(C)c1S(=O)(=O)N(C)C[C@@H]1OCCCC[C@@H](C)Oc2ccc(NC(=O)NC(C)C)cc2C(=O)N([C@H](C)CO)C[C@@H]1C | -2 | · | · | · | -1 | ·
Cn1c(/C=N/Nc2nc3ccccc3[nH]2)nc2ccccc21 | 2 | -6 | -2 | -2 | · | 2
CN1c2ccc(C#Cc3cccc(F)c3)cc2[C@H]2[C@H](CCN2S(=O)(=O)c2ccccc2F)[C@@H]1CO | -5 | · | · | · | 1 | ·
COc1ccc(NC(=O)Nc2ccc3c(c2)CC(=O)N([C@H](C)CO)C[C@@H](C)[C@H](CN(C)C(=O)Nc2ccccc2)O3)cc1 | 0 | 4 | 2 | -70 | 7 | 70*
O=C1/C(=C/c2ccc(N3CCOCC3)o2)SC(=Nc2ccccc2)N1CCc1c[nH]c2ccccc12 | · | -14 | -19 | -87 | -6 | 87*
Cc1cccc(Nc2nc(NCCCN3CCOCC3)nc(N)c2[N+](=O)[O-])c1 | -6 | -5 | 37* | -22 | -13 | 22
CCn1c(O)c(/C=N/NC(=O)c2ccncc2)c(=O)n(CC)c1=S | -41 | -18 | 2 | -74 | · | 74*
COc1cc2sc3ccc(-c4ccc5[nH]ccc5c4)cc3c(=O)c2cc1OC | · | -23 | -8 | -75 | -1 | 75*
Nc1c(-c2ccc(Cl)cc2)cnn1-c1cccc(C(F)(F)F)c1 | · | -5 | 7 | -77 | 3 | 77*
C=C(C)CSc1nc2c(c(=O)[nH]c(=O)n2C)n1Cc1ccccc1 | -13 | -12 | -9 | -3 | -5 | 3
O=c1cc[nH]c2c1ccc1c(=O)cc[nH]c12 | -5 | -6 | -8 | 16 | -13 | -16
COc1ccccc1N/C(=N/S(=O)(=O)c1ccc(C)cc1)c1ccccc1 | -5 | 5 | 2 | 28 | 4 | -28
CCOc1cc(CNC(C)C)c(Cl)cc1OCC(=O)NCCc1ccccc1 | · | -5 | 5 | -78 | 7 | 78*
COc1ccccc1Nc1ccc(N)cc1 | 10 | 9 | -21 | -84 | · | 84*
CCOc1cc(/C=N/NC(=O)c2ccc(N(C)S(=O)(=O)c3ccccc3)cc2)ccc1OC | -12 | -9 | 0 | -73 | 1 | 73*
